Source: ChEMBL document CHEMBL5329164, “Design, synthesis, and evaluation of BTK-targeting PROTACs with optimized bioavailability in vitro and in vivo” (RSC Med Chem, 2023)
Blank lines part the entries; values can stand above or below the molecule they belong to. Active and inactive are the calls of the source. No cut-off for these calls is given here.

Assays:
[1] = Stability in human liver microsomes assessed as half life at 1 uM preincubated for 10 mins followed by reaction initiation measured upto 60 mins in presence of NADPH; format: ADME, Microsome; conditions: time < 70 min
Method in brief: (§1)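 Compound at 1 μM final was incubated with 0.5 mg/mL mouse, rat, dog, monkey or human liver microsomes in 100 mM PBS, pH 7.4, with 1 mM NADPH at 37 °C after a 10 min preincubation. Reactions were stopped at 0, 5, 15, 30 and 60 min with ice-cold acetonitrile containing tolbutamide. Supernatants were taken for bioanalysis.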

[2] = Apparent volume of distribution in BALB/c mouse at 2 mg/kg, iv measured for 24 hrs by LCMS analysis; format: ADME, organism-based; conditions: in vivo, read-out: Vz
Method in brief: (§2)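 Male Balb/c mice, 9 per group, dosed intravenously at 2 mg/kg. Blood was drawn into EDTA-K2 tubes at 0.083, 0.25, 0.5, 1, 2, 4, 6, 8 and 24 h. Plasma was separated by centrifugation at 2000 g for 10 min and precipitated with acetonitrile containing tolbutamide internal standard. Analysis was by LC-MS on a polar C18 column with a water/acetonitrile 0.1% formic acid gradient.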

[3] = Stability in mouse liver microsomes assessed as intrinsic clearance measured per mg protein at 1 uM preincubated for 10 mins followed by reaction initiation measured upto 60 mins in presence of NADPH; format: ADME, Microsome; conditions: time < 70 min, read-out: CLH; method in brief: as §1
[4] = AUClast in BALB/c mouse at 5 mg/kg, po measured for 24 hrs by LCMS analysis; format: ADME, organism-based; design: dose 5 mg/kg, time 24 hrs, route po; conditions: in vivo
Method in brief: (§3)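 Male Balb/c mice, 9 per group, dosed intragastrically at 5 mg/kg; the same compounds were also given iv at 2 mg/kg. Blood was drawn into EDTA-K2 tubes at 0.25, 0.5, 1, 2, 4, 6, 8 and 24 h. Plasma proteins were precipitated with acetonitrile containing tolbutamide. Quantification was by LC-MS on a C18 column with a formic acid water/acetonitrile gradient.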

[5] = Stability in monkey liver microsomes assessed as intrinsic clearance measured per mg protein at 1 uM preincubated for 10 mins followed by reaction initiation measured upto 60 mins in presence of NADPH; format: ADME, Macaca mulatta, Microsome; conditions: rhesus monkey, time < 70 min, read-out: CLH; method in brief: as §1
[6] = Stability in monkey liver microsomes assessed as half life at 1 uM preincubated for 10 mins followed by reaction initiation measured upto 60 mins in presence of NADPH; format: ADME, Macaca mulatta, Microsome; conditions: rhesus monkey, time < 70 min; method in brief: as §1
[7] = Solubility in DMSO:Cremophor EL:1xPBS mixture at 10 mg/ml; format: physicochemical
[8] = Apparent permeability across basal to apical side in MDCK-II cells at 10 uM measured for 120 mins by LC-MS/MS analysis; format: ADME, cell-based, Canis lupus familiaris; conditions: dog
Method in brief: (§4)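 MDCK monolayers were grown on Transwell inserts (5 x 10^4 cells/cm²) and used at day 5. Compound at 10 μM in HBSS with 10 mM Hepes, pH 7.40, was dosed apically or basolaterally and incubated at 37±1 °C. Lucifer yellow passage below 1% confirmed monolayer integrity.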

[9] = Stability in dog liver microsomes assessed as half life at 1 uM preincubated for 10 mins followed by reaction initiation measured upto 60 mins in presence of NADPH; format: ADME, Canis lupus familiaris, Microsome; conditions: time < 70 min; method in brief: as §1
[10] = Half life in BALB/c mouse at 5 mg/kg, po measured for 24 hrs by LCMS analysis; format: ADME, organism-based; conditions: in vivo; method in brief: as §3
[11] = AUClast in BALB/c mouse at 2 mg/kg, iv measured for 24 hrs by LCMS analysis; format: ADME, organism-based; design: time 24 hrs, dose 2 mg/kg, route iv; conditions: in vivo; method in brief: as §2
[12] = Cmax in BALB/c mouse at 5 mg/kg, po measured for 24 hrs by LCMS analysis; format: ADME, organism-based; design: dose 5 mg/kg, time 24 hrs, route po; conditions: in vivo; method in brief: as §3
[13] = target: T1, Protein cereblon/Tyrosine-protein kinase BTK (Homo sapiens) (UniProt Q06187+Q96SW2); experiment: PROTAC activity at CRBN/ BTK in human DOHH-2 cells assessed as induction of BTK degradation at 1.2 to 300 nM incubated for 24 hrs by immunoblot analysis; format: cell-based; conditions: dose 1.2-300 nM
Method in brief: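 DOHH2 cells were grown in RPMI 1640 with 10% FBS, 1% penicillin-streptomycin, 1% nonessential amino acids and 50 µM 2-mercaptoethanol at 37 °C under 5% CO₂. Cells were treated with compound at various concentrations, lysed in SDS buffer and separated on 10% SDS-PAGE. Blots were transferred to PVDF and probed for BTK, with β-actin as loading control.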

[14] = Stability in rat liver microsomes assessed as intrinsic clearance measured per mg protein at 1 uM preincubated for 10 mins followed by reaction initiation measured upto 60 mins in presence of NADPH; format: ADME, Microsome; conditions: time < 70 min, read-out: CLH; method in brief: as §1
[15] = Oral bioavailability in BALB/c mouse at 5 mg/kg measured for 24 hrs by LCMS analysis; format: ADME, organism-based; conditions: in vivo; method in brief: as §3
[16] = Apparent permeability across basal to apical side in MDCK-II cells assessed as compound recovery at 10 uM measured for 120 mins by LC-MS/MS analysis; format: ADME, cell-based, Canis lupus familiaris; conditions: dog, read-out: Drug recovery
Method in brief: as §4, with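 “°C. Receiver and donor samples were taken at 120 min and quantified by LC-MS/MS against an internal standard.” for “°C.”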

[17] = Stability in human liver microsomes assessed as intrinsic clearance measured per mg protein at 1 uM preincubated for 10 mins followed by reaction initiation measured upto 60 mins in presence of NADPH; format: ADME, Microsome; conditions: time < 70 min, read-out: CLH; method in brief: as §1
[18] = Solubility in DMSO:Cremophor EL:1xPBS mixture at 10 mg/ml incubated for 7 days; format: physicochemical; conditions: 168 h, time 7 day
[19] = Apparent permeability across apical to basal side in MDCK-II cells at 10 uM measured for 120 mins by LC-MS/MS analysis; format: ADME, cell-based, Canis lupus familiaris; conditions: dog; method in brief: as §4
[20] = Stability in mouse liver microsomes assessed as half life at 1 uM preincubated for 10 mins followed by reaction initiation measured upto 60 mins in presence of NADPH; format: ADME, Microsome; conditions: time < 70 min; method in brief: as §1
[21] = target: T1, Protein cereblon/Tyrosine-protein kinase BTK (Homo sapiens); experiment: PROTAC activity at CRBN/ BTK in human Ramos cells assessed as induction of BTK degradation at 100 nM incubated for 24 hrs by immunoblot analysis relative to control; format: cell-based
Method in brief: (§5)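 Ramos cells in supplemented RPMI 1640 were plated at 3×10^5 cells/well and treated with compound for 24 h. Lysates in SDS sample buffer were heated at 100 °C for 15 min and run on 10% SDS-PAGE, then transferred to PVDF. Membranes were probed overnight at 4 °C for BTK, GSPT1 and β-actin.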

[22] = Stability in dog liver microsomes assessed as intrinsic clearance measured per mg protein at 1 uM preincubated for 10 mins followed by reaction initiation measured upto 60 mins in presence of NADPH; format: ADME, Canis lupus familiaris, Microsome; conditions: time < 70 min, read-out: CLH; method in brief: as §1
[23] = Clearance in BALB/c mouse at 2 mg/kg, iv measured for 24 hrs by LCMS analysis; format: ADME, organism-based; conditions: in vivo; method in brief: as §2
[24] = Tmax in BALB/c mouse at 5 mg/kg, po measured for 24 hrs by LCMS analysis; format: ADME, organism-based; conditions: in vivo; method in brief: as §3
[25] = Apparent permeability across apical to basal side in MDCK-II cells assessed as compound recovery at 10 uM measured for 120 mins by LC-MS/MS analysis; format: ADME, cell-based, Canis lupus familiaris; conditions: dog, read-out: Drug recovery
Method in brief: as §4, with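 “°C. Receiver and donor samples were taken at 120 min and quantified by LC-MS/MS against an internal standard.” for “°C.”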

[26] = target: T1, Protein cereblon/Tyrosine-protein kinase BTK (Homo sapiens); experiment: PROTAC activity at CRBN/ BTK in human Ramos cells assessed as induction of BTK degradation at 30 nM incubated for 24 hrs by immunoblot analysis; format: cell-based; method in brief: as §5
[27] = Stability in rat liver microsomes assessed as half life at 1 uM preincubated for 10 mins followed by reaction initiation measured upto 60 mins in presence of NADPH; format: ADME, Microsome; conditions: time < 70 min; method in brief: as §1
[28] = Half life in BALB/c mouse at 2 mg/kg, iv measured for 24 hrs by LCMS analysis; format: ADME, organism-based; conditions: in vivo; method in brief: as §2
[29] = target: T1, Protein cereblon/Tyrosine-protein kinase BTK (Homo sapiens); experiment: PROTAC activity at CRBN/ BTK in human Ramos cells assessed as induction of BTK degradation at 300 nM incubated for 24 hrs by immunoblot analysis relative to control; format: cell-based; method in brief: as §5

T1 sequence (Q06187 2-659 limits assumed): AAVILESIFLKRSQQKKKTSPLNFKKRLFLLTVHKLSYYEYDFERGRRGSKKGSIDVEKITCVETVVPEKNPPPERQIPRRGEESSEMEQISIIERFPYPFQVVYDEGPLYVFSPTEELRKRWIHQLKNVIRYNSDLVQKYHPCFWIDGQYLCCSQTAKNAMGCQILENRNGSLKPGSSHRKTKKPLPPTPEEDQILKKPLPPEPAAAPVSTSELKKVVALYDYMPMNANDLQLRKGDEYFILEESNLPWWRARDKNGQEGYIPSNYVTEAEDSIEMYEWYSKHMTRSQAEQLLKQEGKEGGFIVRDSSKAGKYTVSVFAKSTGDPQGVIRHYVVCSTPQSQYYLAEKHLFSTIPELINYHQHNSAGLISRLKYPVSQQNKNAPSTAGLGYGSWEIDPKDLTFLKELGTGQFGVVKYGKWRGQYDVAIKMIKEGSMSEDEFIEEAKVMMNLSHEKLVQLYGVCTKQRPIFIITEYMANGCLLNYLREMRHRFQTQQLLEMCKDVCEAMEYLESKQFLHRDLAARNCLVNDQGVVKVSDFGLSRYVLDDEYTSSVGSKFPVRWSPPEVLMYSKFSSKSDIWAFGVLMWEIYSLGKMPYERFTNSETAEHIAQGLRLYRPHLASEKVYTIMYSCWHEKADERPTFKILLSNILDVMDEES
T1 sequence (Q96SW2 whole entry partner): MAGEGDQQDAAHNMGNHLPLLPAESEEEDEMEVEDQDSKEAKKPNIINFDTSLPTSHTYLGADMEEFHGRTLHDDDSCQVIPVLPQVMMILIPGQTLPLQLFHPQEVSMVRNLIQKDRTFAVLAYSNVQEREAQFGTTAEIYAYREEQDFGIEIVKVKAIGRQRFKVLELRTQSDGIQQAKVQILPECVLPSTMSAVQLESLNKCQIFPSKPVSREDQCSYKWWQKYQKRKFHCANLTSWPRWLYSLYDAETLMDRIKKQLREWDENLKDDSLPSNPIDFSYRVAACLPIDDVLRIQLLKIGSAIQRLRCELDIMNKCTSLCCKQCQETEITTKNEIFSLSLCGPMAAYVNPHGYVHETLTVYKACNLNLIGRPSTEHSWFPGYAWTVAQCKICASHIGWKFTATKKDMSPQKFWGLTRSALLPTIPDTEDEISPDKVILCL

- half-life at 1 µM [1]: 141 min
- Vd [2]: 0.998 L/kg
- microsomal CLint at 1 µM [3]: 10.2 µL/min/mg
- AUC(0-t) at 24 h [4]: 336 ng·h/mL
- microsomal CLint at 1 µM [5]: 4.52 µL/min/mg
- half-life at 1 µM [6]: 307 min
- solubility [7]: Soluble
- Papp B→A at 2 h, 10 µM [8]: 0.01 ×10⁻⁶ cm/s
- half-life at 1 µM [9]: 254 min
- half-life [10]: 31.2 min
- AUC(0-t) at 24 h [11]: 2810 ng·h/mL
- Cmax [12]: 252 ng/mL
- Activity [13]: Active
- microsomal CLint at 1 µM [14]: 7.66 µL/min/mg
- bioavailability [15]: 4.78%
- recovery at 2 h, 10 µM [16]: 116%
- microsomal CLint at 1 µM [17]: 9.83 µL/min/mg
- solubility [18]: Soluble
- Papp A→B at 2 h, 10 µM [19]: 0.016 ×10⁻⁶ cm/s
- half-life at 1 µM [20]: 136 min
- Activity [21]: 18.3%
- microsomal CLint at 1 µM [22]: 5.45 µL/min/mg
- clearance [23]: 11.8 mL/min/kg
- Tmax [24]: 30 min
- recovery at 2 h, 10 µM [25]: 111%
- Activity [26]: 20.7%
- half-life at 1 µM [27]: 181 min
- half-life [28]: 58.8 min
SMILES: Nc1ncnc2c1c(-c1ccc(Oc3ccccc3)cc1)nn2[C@@H]1CCCN(C(=O)c2ccc(CNc3ccc4c(c3)C(=O)N(C3CCC(=O)NC3=O)C4=O)cc2)C1 (stereo partly drawn)

- Activity [21]: 23.1%
- Activity [29]: 24.5%
SMILES: Nc1ncnc2c1c(-c1ccc(Oc3ccccc3)cc1)nn2[C@@H]1CCCN(C(=O)N2CC3(C2)CN(c2ccc4c(c2)C(=O)N(C2CCC(=O)NC2=O)C4=O)C3)C1 (stereo partly drawn)

- Activity [21]: 18.2%
- Activity [29]: 20.1%
SMILES: Nc1ncnc2c1c(-c1ccc(Oc3ccccc3)cc1)nn2[C@@H]1CCCN(C(=O)c2ccc(Nc3ccc4c(c3)C(=O)N(C3CCC(=O)NC3=O)C4=O)cc2)C1 (stereo partly drawn)

- solubility [7]: Insoluble
- Activity [13]: Active
- solubility [18]: Insoluble
- Activity [21]: 28.5%
SMILES: Nc1ncnc2c1c(-c1ccc(Oc3ccccc3)cc1)nn2[C@@H]1CCCN(C(=O)c2cn(CCOCCOCCOCCCc3cccc4c3CN(C3CCC(=O)NC3=O)C4=O)nn2)C1 (stereo partly drawn)

- half-life at 1 µM [1]: 14.4 min
- Vd [2]: 2.31 L/kg
- microsomal CLint at 1 µM [3]: 115 µL/min/mg
- AUC(0-t) at 24 h [4]: 357 ng·h/mL
- microsomal CLint at 1 µM [5]: 139 µL/min/mg
- half-life at 1 µM [6]: 10 min
- Papp B→A at 2 h, 10 µM [8]: 0.071 ×10⁻⁶ cm/s
- half-life at 1 µM [9]: 23 min
- half-life [10]: 68.4 min
- AUC(0-t) at 24 h [11]: 6400 ng·h/mL
- Cmax [12]: 364 ng/mL
- microsomal CLint at 1 µM [14]: 95 µL/min/mg
- bioavailability [15]: 2.23%
- recovery at 2 h, 10 µM [16]: 101%
- microsomal CLint at 1 µM [17]: 96.2 µL/min/mg
- Papp A→B at 2 h, 10 µM [19]: 0.001 ×10⁻⁶ cm/s
- half-life at 1 µM [20]: 12.1 min
- microsomal CLint at 1 µM [22]: 60.3 µL/min/mg
- clearance [23]: 5.17 mL/min/kg
- Tmax [24]: 30 min
- recovery at 2 h, 10 µM [25]: 107%
- half-life at 1 µM [27]: 14.6 min
- half-life [28]: 309 min
SMILES: Nc1ncnc2c1c(-c1ccc(Oc3ccccc3)cc1)nn2[C@@H]1CCCN(C(=O)Cc2ccc(Nc3ccc4c(c3)CN(C3CCC(=O)NC3=O)C4=O)cc2)C1 (stereo partly drawn)

- solubility [7]: Insoluble
- solubility [18]: Insoluble
SMILES: Nc1ncnc2c1c(-c1ccc(Oc3ccccc3)cc1)nn2C1CCN(C2CN(C3CN(c4ccc5c(c4)C(=O)N(C4CCC(=O)NC4=O)C5=O)C3)C2)CC1 (stereo not drawn)

- Activity [21]: 78.4%
- Activity [29]: 79.7%
SMILES: Nc1ncnc2c1c(-c1ccc(Oc3ccccc3)cc1)nn2[C@@H]1CCCN(C(=O)N2CCN(c3ccc4c(c3)C(=O)N(C3CCC(=O)NC3=O)C4=O)CC2)C1 (stereo partly drawn)
